Ki and Ratio data for ten compounds are collected here from ChEMBL document CHEMBL1144410, “Synthesis of 3-arylpiperazinylalkylpyrrolo[3,2-d]pyrimidine-2,4-dione derivatives as novel, potent, and selective alpha1-adrenoceptor ligands” (J Med Chem, 2005).

Where only a bound is given, the exact number is not on record here.

D(1A) dopamine receptor, sequence (P18901 whole entry): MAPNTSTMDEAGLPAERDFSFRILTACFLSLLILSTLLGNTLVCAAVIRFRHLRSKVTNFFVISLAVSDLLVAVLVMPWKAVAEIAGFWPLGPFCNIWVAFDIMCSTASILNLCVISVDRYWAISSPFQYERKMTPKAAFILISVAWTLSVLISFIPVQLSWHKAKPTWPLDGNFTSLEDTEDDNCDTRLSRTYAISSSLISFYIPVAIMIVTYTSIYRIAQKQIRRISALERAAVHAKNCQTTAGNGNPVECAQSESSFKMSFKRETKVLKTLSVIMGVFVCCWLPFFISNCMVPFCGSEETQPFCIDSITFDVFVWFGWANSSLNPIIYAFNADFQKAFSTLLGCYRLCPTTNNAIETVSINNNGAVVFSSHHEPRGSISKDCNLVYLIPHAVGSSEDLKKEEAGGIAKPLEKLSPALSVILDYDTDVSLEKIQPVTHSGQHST

One assay addresses T1, Adrenergic receptor alpha-1 (Rattus norvegicus, UniProt P15823+P23944+P43140).
T1 sequence (P15823 whole entry): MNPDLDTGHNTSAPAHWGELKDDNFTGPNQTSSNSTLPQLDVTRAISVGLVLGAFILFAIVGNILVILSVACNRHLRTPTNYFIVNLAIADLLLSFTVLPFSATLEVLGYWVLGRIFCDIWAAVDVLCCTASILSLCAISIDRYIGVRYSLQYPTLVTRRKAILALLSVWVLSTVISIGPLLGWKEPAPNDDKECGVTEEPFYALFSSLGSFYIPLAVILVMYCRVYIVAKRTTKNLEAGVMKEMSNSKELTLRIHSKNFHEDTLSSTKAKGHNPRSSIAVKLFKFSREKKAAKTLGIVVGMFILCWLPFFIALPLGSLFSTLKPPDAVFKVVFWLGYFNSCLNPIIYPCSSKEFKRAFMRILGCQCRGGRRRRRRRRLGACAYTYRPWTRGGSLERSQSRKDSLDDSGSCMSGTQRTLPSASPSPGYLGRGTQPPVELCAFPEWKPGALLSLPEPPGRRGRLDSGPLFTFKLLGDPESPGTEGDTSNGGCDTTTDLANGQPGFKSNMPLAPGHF
T1 sequence (P23944 whole entry): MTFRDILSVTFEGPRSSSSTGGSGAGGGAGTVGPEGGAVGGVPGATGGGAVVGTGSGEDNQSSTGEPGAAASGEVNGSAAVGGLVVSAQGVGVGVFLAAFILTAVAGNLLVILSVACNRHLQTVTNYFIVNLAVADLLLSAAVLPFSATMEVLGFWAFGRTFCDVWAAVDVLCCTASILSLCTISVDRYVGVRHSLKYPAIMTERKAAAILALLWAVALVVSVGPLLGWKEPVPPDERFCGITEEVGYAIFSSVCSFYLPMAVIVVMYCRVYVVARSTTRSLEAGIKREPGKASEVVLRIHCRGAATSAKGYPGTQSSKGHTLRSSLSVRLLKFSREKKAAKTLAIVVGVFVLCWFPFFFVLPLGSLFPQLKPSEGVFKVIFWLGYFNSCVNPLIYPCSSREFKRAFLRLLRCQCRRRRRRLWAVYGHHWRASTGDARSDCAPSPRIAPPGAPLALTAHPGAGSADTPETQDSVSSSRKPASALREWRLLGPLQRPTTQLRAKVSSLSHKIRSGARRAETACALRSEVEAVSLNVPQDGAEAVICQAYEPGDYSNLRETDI
T1 sequence (P43140 whole entry): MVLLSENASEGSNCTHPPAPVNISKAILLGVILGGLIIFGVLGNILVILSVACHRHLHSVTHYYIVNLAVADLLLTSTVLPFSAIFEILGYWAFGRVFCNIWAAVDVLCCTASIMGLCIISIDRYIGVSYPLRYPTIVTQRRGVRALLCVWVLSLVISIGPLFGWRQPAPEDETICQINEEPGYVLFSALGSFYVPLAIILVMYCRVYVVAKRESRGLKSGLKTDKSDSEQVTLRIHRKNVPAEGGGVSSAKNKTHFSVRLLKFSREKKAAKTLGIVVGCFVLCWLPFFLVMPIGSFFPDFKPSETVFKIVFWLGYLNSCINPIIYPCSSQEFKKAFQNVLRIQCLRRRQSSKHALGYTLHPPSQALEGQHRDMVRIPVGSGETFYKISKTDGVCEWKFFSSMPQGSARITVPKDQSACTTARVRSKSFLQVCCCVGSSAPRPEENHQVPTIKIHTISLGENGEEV
The experiment in a line: Inhibition of [3H]prazosin binding to Alpha-1 adrenergic receptor from rat cortex. An outline of the steps:
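Prepared membranes resuspended in 50 mM Tris-HCl pH 7.7 with 10 µM pargyline and 0.1% ascorbic acid. [3H]prazosin 0.2 nM final, 30 min, 25 °C; nonspecific binding with 3 µM phentolamine. Bound ligand collected on GF/B filters, counted by liquid scintillation. Ki derived from IC50 of dose-inhibition curves; mean ± SD of three separate experiments.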
Broadly, the Ki is the dissociation constant of the complex between target and ligand, obtained from inhibition or displacement. In the case of `COc1ccccc1N1CCN(CCn2c(=O)[nH]c3cc(-c4cccc(Cl)c4)[nH]c3c2=O)CC1`, the inhibitory constant (Ki) is listed as 19.32 nM.
`COc1ccccc1N1CCN(CCCn2c(=O)[nH]c3cc(-c4ccccc4)[nH]c3c2=O)CC1` came in with an inhibitory constant (Ki) of 1.23 nM.
Compound `COc1ccccc1N1CCN(CCn2c(=O)[nH]c3cc(-c4ccccc4)[nH]c3c2=O)CC1` yielded an inhibitory constant (Ki) of 0.52 nM.
As to `COc1ccccc1N1CCN(CCn2c(=O)[nH]c3cc[nH]c3c2=O)CC1`, the Ki turned out to be 2.31 nM.
As to `COc1ccccc1N1CCN(CCCn2c(=O)[nH]c3cc(-c4ccc(C)cc4)[nH]c3c2=O)CC1`, the Ki amounted to 47.88 nM.
For `COc1ccccc1N1CCN(CCCn2c(=O)[nH]c3cc[nH]c3c2=O)CC1`, the Ki stood at 28.01 nM.
Regarding `O=c1[nH]c2cc(-c3ccccc3Cl)[nH]c2c(=O)n1CCN1CCN(c2ccccc2Cl)CC1`, the Ki amounted to 0.46 nM.
Turning to `O=c1[nH]c2cc(-c3ccccc3)[nH]c2c(=O)n1CCN1CCN(c2ccccc2Cl)CC1`, the Ki is given as 1.08 nM.
With `COc1ccc(N2CCN(CCn3c(=O)[nH]c4cc(-c5ccccc5)[nH]c4c3=O)CC2)cc1`, the Ki is > 10000 nM.
Still for that read-out and setting: then `O=c1[nH]c2c([nH]c3ccccc32)c(=O)n1CCN1CCN(c2ccccc2Cl)CC1`, with 0.53 nM.

Another assay has as its target D(1A) dopamine receptor (Rattus norvegicus, UniProt P18901). The experiment in a line: Inhibition of [3H]SCH-23390 binding to Dopamine receptor D1 from rat striatum. An outline of the steps: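 Ligand was [3H]SCH23390 at 0.4 nM final, 15 min, 25 °C; nonspecific binding defined with 10 µM (-)-cis-flupentixol. Filtration on GF/B, liquid scintillation counting. IC50 fitted, Ki derived; mean ± SD, n=3.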
For the compound `O=c1[nH]c2cc(-c3ccccc3Cl)[nH]c2c(=O)n1CCN1CCN(c2ccccc2Cl)CC1`, the Ki was > 10000 nM.

For a further assay, the target named is D(2) dopamine receptor (Rattus norvegicus, UniProt P61169). The experiment in a line: Inhibition of [3H]spiperone binding to Dopamine receptor D2 from rat striatum. An outline of the steps: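 Membrane incubation in 50 mM Tris-HCl pH 7.1 with 10 µM pargyline, 120 mM NaCl, 5 mM KCl, 2 mM CaCl2, 1 mM MgCl2 and 0.1% ascorbic acid. [3H]spiperone 0.2 nM final, 15 min at 37 °C; 100 µM (-)-sulpiride for nonspecific binding. Vacuum filtration through GF/B, scintillation counting; Ki from IC50 of dose-inhibition curves, mean ± SD of three runs.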
D(2) dopamine receptor, sequence (P61169 whole entry): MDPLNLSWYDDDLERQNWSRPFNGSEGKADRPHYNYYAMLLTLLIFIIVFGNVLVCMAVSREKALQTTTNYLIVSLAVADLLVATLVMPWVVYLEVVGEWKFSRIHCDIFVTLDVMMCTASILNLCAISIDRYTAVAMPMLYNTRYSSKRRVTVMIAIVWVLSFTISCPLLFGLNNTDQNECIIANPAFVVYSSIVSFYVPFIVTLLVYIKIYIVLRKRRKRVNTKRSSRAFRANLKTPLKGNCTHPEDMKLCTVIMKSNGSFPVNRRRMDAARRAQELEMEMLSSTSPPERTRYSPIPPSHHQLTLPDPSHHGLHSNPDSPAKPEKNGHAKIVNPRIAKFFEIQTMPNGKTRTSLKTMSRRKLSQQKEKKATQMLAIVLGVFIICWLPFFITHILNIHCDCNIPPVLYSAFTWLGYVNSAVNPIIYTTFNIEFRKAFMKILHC
`O=c1[nH]c2cc(-c3ccccc3Cl)[nH]c2c(=O)n1CCN1CCN(c2ccccc2Cl)CC1` showed a Ki of 27.8 nM.

In the next assay the target is Serotonin 1a (5-HT1a) receptor/Adrenergic receptor alpha-1 (Rattus norvegicus) (UniProt P15823+P23944+P43140+P19327). The experiment in a line: Relative binding affinity for 5-hydroxytryptamine 1A and Alpha-1 adrenergic receptors. The format is protein assay.
For `COc1ccccc1N1CCN(CCn2c(=O)[nH]c3cc(-c4cccc(Cl)c4)[nH]c3c2=O)CC1`, the Ratio was 0.87.
Still for that read-out and setting: under `COc1ccccc1N1CCN(CCCn2c(=O)[nH]c3cc(-c4ccccc4)[nH]c3c2=O)CC1` stands 18; under `COc1ccccc1N1CCN(CCn2c(=O)[nH]c3cc(-c4ccccc4)[nH]c3c2=O)CC1`, 46; under `COc1ccccc1N1CCN(CCn2c(=O)[nH]c3cc[nH]c3c2=O)CC1`, 282.
Regarding `COc1ccccc1N1CCN(CCCn2c(=O)[nH]c3cc(-c4ccc(C)cc4)[nH]c3c2=O)CC1`, the Ratio was determined as 1.73.
As to `COc1ccccc1N1CCN(CCCn2c(=O)[nH]c3cc[nH]c3c2=O)CC1`, the Ratio turned out to be 6.9.
As to `O=c1[nH]c2cc(-c3ccccc3Cl)[nH]c2c(=O)n1CCN1CCN(c2ccccc2Cl)CC1`, the Ratio is > 20000.
Regarding `O=c1[nH]c2cc(-c3ccccc3)[nH]c2c(=O)n1CCN1CCN(c2ccccc2Cl)CC1`, the Ratio was 32.
Same read-out and setting: under `O=c1[nH]c2c([nH]c3ccccc32)c(=O)n1CCN1CCN(c2ccccc2Cl)CC1` stands > 15000.

The species entered for a further assay is Rattus norvegicus. The experiment in a line: Relative binding affinity for Dopamine D1 and Alpha-1 adrenergic receptors.
`O=c1[nH]c2cc(-c3ccccc3Cl)[nH]c2c(=O)n1CCN1CCN(c2ccccc2Cl)CC1`: the Ratio is > 20000.

A further assay is filed under the species Rattus norvegicus. The experiment in a line: Relative binding affinity for Dopamine D2 and Alpha-1 adrenergic receptors.
As for `O=c1[nH]c2cc(-c3ccccc3Cl)[nH]c2c(=O)n1CCN1CCN(c2ccccc2Cl)CC1`, the Ratio was found to be 60.

The target of a further assay is T2, 5-hydroxytryptamine receptor 1A (Rattus norvegicus, UniProt P19327).
T2 sequence (P19327 whole entry): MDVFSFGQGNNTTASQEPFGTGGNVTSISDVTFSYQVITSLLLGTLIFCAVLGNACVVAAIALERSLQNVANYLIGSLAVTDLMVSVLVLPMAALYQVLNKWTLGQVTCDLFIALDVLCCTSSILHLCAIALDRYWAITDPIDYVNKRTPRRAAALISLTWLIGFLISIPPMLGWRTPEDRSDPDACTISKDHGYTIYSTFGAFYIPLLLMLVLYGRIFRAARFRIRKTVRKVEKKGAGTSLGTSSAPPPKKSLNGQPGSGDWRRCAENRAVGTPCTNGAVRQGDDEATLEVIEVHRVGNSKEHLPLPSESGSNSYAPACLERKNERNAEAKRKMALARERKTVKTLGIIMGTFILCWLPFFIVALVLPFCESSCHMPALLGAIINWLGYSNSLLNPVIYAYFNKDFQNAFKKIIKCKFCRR
The experiment in a line: Inhibition of [3H]8-OH-DPAT binding to 5-hydroxytryptamine 1A receptor from rat hippocampus. The format is tissue-based. The essentials:
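Membranes: tissue homogenized in ice-cold 50 mM Tris-HCl pH 7.4, spun 50000g, preincubated 37 °C 10 min, washed. Incubation buffer 50 mM Tris-HCl pH 7.7, 10 µM pargyline, 4 mM CaCl2. [3H]8-OH-DPAT 1 nM final, 30 min, 25 °C; nonspecific with 10 µM 5-HT. Stopped by GF/B filtration, scintillation counting. IC50 from dose-inhibition curves, converted to Ki; mean ± SD of three experiments.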
Compound `COc1ccccc1N1CCN(CCn2c(=O)[nH]c3cc(-c4cccc(Cl)c4)[nH]c3c2=O)CC1` displayed a Ki of 16.9 nM.
`COc1ccccc1N1CCN(CCCn2c(=O)[nH]c3cc(-c4ccccc4)[nH]c3c2=O)CC1` showed a Ki of 22.4 nM.
For `COc1ccccc1N1CCN(CCn2c(=O)[nH]c3cc(-c4ccccc4)[nH]c3c2=O)CC1`, the Ki is 24 nM.
Take `COc1ccccc1N1CCN(CCn2c(=O)[nH]c3cc[nH]c3c2=O)CC1`: the affinity, expressed as Ki, was 651 nM.
Compound `COc1ccccc1N1CCN(CCCn2c(=O)[nH]c3cc(-c4ccc(C)cc4)[nH]c3c2=O)CC1` yielded an inhibition constant (Ki) of 83 nM.
The compound `COc1ccccc1N1CCN(CCCn2c(=O)[nH]c3cc[nH]c3c2=O)CC1` gave a Ki of 193 nM.
Consider `O=c1[nH]c2cc(-c3ccccc3Cl)[nH]c2c(=O)n1CCN1CCN(c2ccccc2Cl)CC1`, for which the inhibition constant (Ki) was > 10000 nM.
Compound `O=c1[nH]c2cc(-c3ccccc3)[nH]c2c(=O)n1CCN1CCN(c2ccccc2Cl)CC1` displayed a Ki of 35 nM.
As for `COc1ccc(N2CCN(CCn3c(=O)[nH]c4cc(-c5ccccc5)[nH]c4c3=O)CC2)cc1`, the Ki is > 10000 nM.
Turning to `O=c1[nH]c2c([nH]c3ccccc32)c(=O)n1CCN1CCN(c2ccccc2Cl)CC1`, the inhibition constant (Ki) was > 10000 nM.
